Data: ChEMBL document CHEMBL4304759, “Identifying Novel Anti-Osteoporosis Leads with a Chemotype-Assembly Approach” (J Med Chem, 2019)
Activity calls are given as the source filed them.

Experiments:
[1] = test system: BMDM; test: Anti-osteoporosis activity in C57BL/6 mouse bone marrow macrophages assessed as inhibition of M-CSF/RANKL-induced osteoclast differentiation supplemented with fresh medium containing compounds every 2 days for 5 measured post-last dose by TRAP staining based assay; assay type: functional, cell-based
Summary of the method: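 Mouse (C57BL/6, 6-week) BMMs were plated at 6×10³ cells/well with M-CSF 30 ng/mL overnight, then given complete α-MEM with M-CSF and GST-rRANKL 100 ng/mL plus compound at varied concentrations, refreshed every 2 days. At day 5 cells were fixed in 4% paraformaldehyde and TRAcP-stained; TRAcP+ cells with >3 nuclei were counted.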

[2] = test system: BMDM; test: (§1) Anti-osteoporosis activity in C57BL/6 mouse bone marrow macrophages assessed as inhibition of M-CSF/RANKL-induced osteoclast differentiation by measuring reduction in TRAcP gene expression at 0.1 uM supplemented with fresh medium containing compounds every 2 days for 5 by trizol-reagent based RT-PCR analysis; assay type: functional, cell-based
Summary of the method: (§2)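 BMMs from femur/tibia of six-week-old C57BL/6 mice, seeded at 1×10^5 cells/well in complete α-MEM (10% FBS) with M-CSF 30 ng/mL and GST-rRANKL 100 ng/mL, with or without compound at 0.1 μM for 5 days. RNA extracted with TRIzol, reverse-transcribed, then qPCR with SYBR-type premix: 40 cycles of 95 °C 10 s, 56 °C 10 s, 72 °C 30 s.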

[3] = test system: BMDM; test: as §1, with “c-FOS” for “TRAcP”; assay type: functional, cell-based; summary of the method: as §2
[4] = test system: BMDM; test: as §1, with “MMP9” for “TRAcP”; assay type: functional, cell-based; summary of the method: as §2
[5] = test system: BMDM; test: as §1, with “NFATc1” for “TRAcP”; assay type: functional, cell-based; summary of the method: as §2
[6] = test system: BMDM; test: Anti-osteoporosis activity in C57BL/6 mouse bone marrow macrophages assessed as inhibition of M-CSF/RANKL-induced osteoclast differentiation by measuring reduction in hydroxyapatite resorption at 0.01 to 1 uM measured after 48 hrs by microscopic analysis; assay type: functional, cell-based
Summary of the method: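 BMMs were driven to mature osteoclasts with GST-rRANKL plus M-CSF (30 ng/mL) on collagen-coated plates. Equal numbers were reseeded onto hydroxyapatite-coated wells with GST-rRANKL/M-CSF, with or without compound, for 48 h. Cells were bleached off, resorbed areas imaged by inverted microscope, and percent surface resorbed quantified.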

[7] = test system: C3H 10T1/2; test: Osteogenic activity in mouse C3H10T1/2 cells assessed as effect on osteogenic medium-induced osteoblast differentiation by measuring calcium deposition at 0.1 to 10 uM after 14 days by alizarin red dye-based assay; assay type: cell-based; conditions: c3h 10t1/2, 336 h
Summary of the method: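 C3H10T1/2 cells were seeded at 5×10^4 cells/cm² in α-MEM with 10% FBS for 24 h. Osteogenic induction used medium with 5% FBS, 10⁻⁷ M dexamethasone, 50 μM ascorbic acid and 10 mM β-glycerol-phosphate, with or without compound, for 14 days. Cells were fixed in 4.0% formaldehyde and stained with 0.1% Alizarin red (pH 4.4) for 5 min at room temperature.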

[8] = test system: C3H 10T1/2; test: Cytotoxicity against mouse C3H10T1/2 cells assessed as effect on cell viability at 0.1 to 100 uM measured after 48 to 72 hrs by CCK8 assay; assay type: cell-based; conditions: c3h 10t1/2, 100 µM
Summary of the method: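 C3H10T1/2 cells in log phase were seeded at 6×10^3 per well and held 24 h. They were then exposed to DMSO vehicle or compound at 0.1–100 μM for 48 h or 72 h. CCK-8 was added for 30 min at 37 °C and absorbance read at 450 nm.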

[9] = test system: Rattus norvegicus; test: Anti-osteoporosis activity in ovariectomized Sprague-Dawley rat assessed as reduction in femur bone mass loss at 10 mg/kg/day, po for 3 months measured post-last dose by micro-CT analysis; assay type: functional, organism-based
[10] = test system: Rattus norvegicus; test: Anti-osteoporosis activity in ovariectomized Sprague-Dawley rat assessed as femur bone mineral density loss at 10 mg/kg/day, po for 3 months measured post-last dose by dual energy X-ray absorptiometry (RVb = 19%); assay type: functional
[11] = test system: Rattus norvegicus; test: Anti-osteoporosis activity in ovariectomized Sprague-Dawley rat assessed as reduction in serum CTX1 level at 10 mg/kg/day, po for 3 months measured post-last dose; assay type: functional, organism-based
[12] = test system: Rattus norvegicus; test: Anti-osteoporosis activity in ovariectomized Sprague-Dawley rat assessed as reduction in serum osteocalcin level at 10 mg/kg/day, po for 3 months measured post-last dose; assay type: functional, organism-based
[13] = test system: Rattus norvegicus; test: Anti-osteoporosis activity in ovariectomized Sprague-Dawley rat assessed as reduction in serum PINP level at 10 mg/kg/day, po for 3 months measured post-last dose; assay type: functional, organism-based
[14] = test system: Rattus norvegicus; test: Effect on serum RANKL level in ovariectomized Sprague-Dawley rat at 10 mg/kg/day, po for 3 months measured post-last dose; assay type: organism-based; conditions: in vivo
[15] = Toxicity in ovariectomized Sprague-Dawley rat assessed as effect on total cholesterol level at 10 mg/kg/day, po for 3 months measured post-last dose; assay type: organism-based; conditions: in vivo
[16] = Toxicity in ovariectomized Sprague-Dawley rat assessed as effect on total triglyceride level at 10 mg/kg/day, po for 3 months measured post-last dose; assay type: organism-based; conditions: in vivo
[17] = Toxicity in ovariectomized Sprague-Dawley rat assessed as effect on alanine aminotransferase level at 10 mg/kg/day, po for 3 months measured post-last dose; assay type: organism-based; conditions: in vivo
[18] = Toxicity in ovariectomized Sprague-Dawley rat assessed as effect on aspartate transaminase level at 10 mg/kg/day, po for 3 months measured post-last dose; assay type: organism-based; conditions: in vivo
[19] = Toxicity in ovariectomized Sprague-Dawley rat assessed as effect on alkaline phosphatase level at 10 mg/kg/day, po for 3 months measured post-last dose; assay type: organism-based; conditions: in vivo
[20] = Toxicity in ovariectomized Sprague-Dawley rat assessed as effect on blood urea nitrogen level at 10 mg/kg/day, po for 3 months measured post-last dose; assay type: organism-based; conditions: in vivo
[21] = Toxicity in ovariectomized Sprague-Dawley rat assessed as effect on creatinine level at 10 mg/kg/day, po for 3 months measured post-last dose; assay type: organism-based; conditions: in vivo
[22] = Cardiotoxicity in ovariectomized Sprague-Dawley rat assessed as effect on heart at 10 mg/kg/day, po for 3 months measured post-last dose; assay type: toxicity, organism-based; conditions: in vivo
[23] = Hepatotoxicity in ovariectomized Sprague-Dawley rat assessed as effect on liver at 10 mg/kg/day, po for 3 months measured post-last dose; assay type: toxicity, organism-based; conditions: in vivo
[24] = Toxicity in ovariectomized Sprague-Dawley rat assessed as effect on spleen at 10 mg/kg/day, po for 3 months measured post-last dose; assay type: organism-based; conditions: in vivo
[25] = Pulmonary toxicity in ovariectomized Sprague-Dawley rat assessed as effect on lung at 10 mg/kg/day, po for 3 months measured post-last dose; assay type: organism-based; conditions: in vivo
[26] = Renal toxicity in ovariectomized Sprague-Dawley rat assessed as effect on kidney at 10 mg/kg/day, po for 3 months measured post-last dose; assay type: organism-based; conditions: in vivo
[27] = Toxicity in ovariectomized Sprague-Dawley rat assessed as effect on uterus at 10 mg/kg/day, po for 3 months measured post-last dose; assay type: organism-based; conditions: in vivo
[28] = Toxicity in ovariectomized Sprague-Dawley rat assessed as effect on thymus at 10 mg/kg/day, po for 3 months measured post-last dose; assay type: organism-based; conditions: in vivo

O=C(Cn1cc(-c2ccncc2)nn1)Nc1nccs1
inactive: Activity [9]
Non-Toxic: Activity [7] | Activity [8] | Activity [14] | Activity [15] | Activity [16] | Activity [17] | Activity [18] | Activity [19] | Activity [20] | Activity [21] | Activity [22] | Activity [23] | Activity [24] | Activity [25] | Activity [26] | Activity [27] | Activity [28]
8%: Activity [10]
active: inhibition [1] Dose-dependent effect | inhibition [2] | inhibition [3] | inhibition [4] | inhibition [5] | inhibition [6] | Activity [11] | Activity [12] | Activity [13]
2 nM: IC50 ([1]; C57BL/6, BMDM, 5 days)
